The record followed here is paper PMC8311649 (Journal of Medicinal Chemistry, 2021).

In data set [1] the test system is strains expressing class C and OXA-48 β-lactamases. Description: Ceftibuten rescue against representative ceftibuten-resistant strains. In kind it is cell-based, K. pneumoniae and E. coli. The note with it: ceftibuten fixed at 1 μg/mL. An outline of the steps:
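Clinical isolates of E. coli and K. pneumoniae carrying the named β-lactamase classes were tested with ceftibuten held at 1 μg/mL. The value is the minimum concentration of the β-lactamase inhibitor that restores ceftibuten antibacterial activity.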

Data set [2] concerns E. coli expressing TEM-1 + CTX-M-15, CTX-M-15, or KPC-2 + SHV-12. Description: Murine ascending UTI model. On the set-up: species or system C3H/HeJ mice. The note with it: mouse, in vivo.
The nature of data set [3]: Oral bioavailability PK screening in rats. It is filed as in vivo. The note with it: rat; oral gavage; dose not given. An outline of the steps: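 Rats were dosed orally with the ester prodrug. F is percent absolute oral bioavailability, corrected for the molecular-weight difference between prodrug and parent.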
In a further data set the target is SHV-5 (class A) (Klebsiella pneumoniae, UniProt P0A3M1). Description: β-lactamase inhibition assay, SHV-5. It is filed as biochemical.
SHV-5 (class A), sequence (P0A3M1 22-286, species assumed): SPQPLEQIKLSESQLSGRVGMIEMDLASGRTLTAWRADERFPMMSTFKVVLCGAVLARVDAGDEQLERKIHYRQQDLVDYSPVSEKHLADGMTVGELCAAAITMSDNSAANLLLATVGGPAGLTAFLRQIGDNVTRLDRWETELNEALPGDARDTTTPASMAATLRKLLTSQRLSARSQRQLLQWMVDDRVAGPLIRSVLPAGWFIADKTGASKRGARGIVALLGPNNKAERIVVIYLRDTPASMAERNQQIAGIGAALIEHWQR
Data set [4] in a line: Bidirectional permeability through Caco-2 monolayers. In kind it is in vitro ADME, human. The note with it: human, Caco-2, pH 7.4, recovery (%), 5 µM, 120 minutes. (In general: Passage across Caco-2 layers is used to estimate intestinal permeability.)
The test system of a further data set is Caco-2 cell monolayers. Described as above. It is filed as in vitro ADME, human. As to conditions: for significant efflux: from ER and Papp (B-to-A); for absorption potential classification: from Papp (A-to-B).
Data set [5] is described as follows: Metabolic stability across all matrixes and species. In kind it is in vitro ADME. As to conditions: CD-1 (mouse), Sprague-Dawley (rat), beagle (dog), cynomolgus monkey, human, intestinal S9, liver S9 and plasma.
Data set [6] is described as follows: Metabolite profiling in cryopreserved hepatocytes. In kind it is in vitro ADME. The note with it: all species.
Data set [7] can be described thus: Metabolic stability, plasma. As to conditions: human. It is filed as in vitro ADME.

With `O=C(CCC(F)(F)F)N[C@H]1Cc2cccc(C(=O)O)c2OB1O` [compound 7, (R)-2-Hydroxy-3-(4,4,4-trifluorobutanamido)-3,4-dihydro-2H-benzo[e][1,2]oxaborinine-8-carboxylic Acid], in [1], the “activity rescuing ceftibuten (in words)” value is given as “reduced activity”.
Turning to `Nc1nc(/C(=C/CC(=O)O)C(=O)N[C@@H]2C(=O)N3C(C(=O)O)=CCS[C@H]23)cs1` [CTB, ceftibuten], in data set [2], the “cfu reductions in the bladder” value is recorded as ≤ 2 log10 and the “cfu reductions in urine” value was ≤ 2 log10. In addition, the “cfu reductions in the kidneys” value in [2] (sc) is “minimal cfu reductions”.
As to `CCC(=O)N[C@H]1Cc2cccc(C(=O)OCOC(=O)C(C)(C)C)c2OB1O` [compound 20, (Pivaloyloxy)methyl (R)-2-Hydroxy-3-propionamido-3,4-dihydro-2H-benzo[e][1,2]oxaborinine-8-carboxylate], in data set [3], the “oral bioavailability (F) in rats” value was “highest oral bioavailability”.
Regarding `C#CCCC(=O)N[C@H]1Cc2cccc(C(=O)O)c2OB1O` [compound 12, (R)-2-Hydroxy-3-(pent-4-ynamido)-3,4-dihydro-2H-benzo[e][1,2]oxaborinine-8-carboxylic Acid], in data set [1], the “activity rescuing ceftibuten (in words)” value is given as “reduced activity”.
A word on the IC50: it is the concentration that gives 50% inhibition. Read a low IC50 as greater potency. `CC(F)(F)CCC(=O)N[C@H]1Cc2cccc(C(=O)O)c2OB1O` [compound 14, (R)-3-(4,4-Difluoropentanamido)-2-hydroxy-3,4-dihydro-2H-benzo[e][1,2]oxaborinine-8-carboxylic Acid] returned an IC50 against SHV-5 (class A) of 6 nM. The “activity rescuing ceftibuten (in words)” value in data set [1] is given as “reduced activity”.
The term half-life denotes the time in which the quantity being followed falls by half. `CCC(=O)N[C@H]1Cc2cccc(C(=O)O)c2OB1O` [compound 5, (R)-2-Hydroxy-3-propionamido-3,4-dihydro-2H-benzo[e][1,2]oxaborinine-8-carboxylic Acid] had a recovery at 120 min, 5 µM in data set [4] (A-to-B) of 103%. Besides, the recovery at 120 min, 5 µM in [4] (B-to-A) came out at 106%. Moreover, in the data set with Caco-2 cell monolayers, the significant efflux result is given as “no” and the absorption potential classification entry is reported as “low (Papp (A-to-B) < 1.0 × 10^–6 cm/s: low)”. In addition, in data set [5], the half-life at 3 µM was > 120 min.
Regarding `CCC(=O)N[C@H]1Cc2cccc(C(=O)OCOC(=O)C(CC)CC)c2OB1O` [compound 36, ((2-Ethylbutanoyl)oxy)methyl (R)-2-Hydroxy-3-propionamido-3,4-dihydro-2H-benzo[e][1,2]oxaborinine-8-carboxylate], in data set [6] (2 µM and 20 µM, 37 °C, 240 min), the “parent remaining after hepatocyte incubation” value was 0–5%. For the same compound, the “metabolites detected after hepatocyte incubation” value in [6] (metabolite identified as 5 (hydrolysis)) is on record as “one metabolite”. In data set [7], the half-life at 3 µM is ~11 min. The “oral bioavailability (F) in rats” value in [3] was “highest oral bioavailability”. This compound also showed a recovery at 120 min, 5 µM in data set [4] (A-to-B) of 90%. The recovery at 120 min, 5 µM in data set [4] (B-to-A) turned out to be 98%. In addition, in the data set with Caco-2 cell monolayers, the significant efflux result was “yes (ER ≥ 2.0 and Papp (B-to-A) ≥ 1.0 × 10^–6 cm/s)”; the absorption potential classification entry was “high (Papp (A-to-B) ≥ 1.0 × 10^–6 cm/s: high)”.
